TRPC6 act = mouse TRPC6 channel activators, primary screen, cell-based, HEK293, membrane potential dye; Short transient receptor potential channel 6 (Mus musculus), Q61143; HEK293-TRPC6 membrane potential dye fluorescence; hits give high values; B-score at 10 µM; actives 0.13% (n = 310,000); AID 2550, 2010;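 active = B-score of the integrated fluorescence ratio above library mean plus 3 SD, and starting fluorescence ratio within library mean plus 5 SD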;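 note: higher score means more depolarization so channel activation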
TRPC4 block = inhibitors of mouse TRPC4 channel, primary screen, Fluo4 calcium, HEK293 TRPC4beta/mu-opioid cells; Short transient receptor potential channel 4 (Mus musculus), Q9QUQ5; DAMGO-evoked Fluo4 calcium flux; hits give low values; B-score at 10 µM; actives 0.39% (n = 300,000); AID 2247, 2010;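 active = B-score over 3 SD under the library average, no early fluorescence shift, positive overall ratio signal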
Target sequence (Q9QUQ5 whole entry, looked up): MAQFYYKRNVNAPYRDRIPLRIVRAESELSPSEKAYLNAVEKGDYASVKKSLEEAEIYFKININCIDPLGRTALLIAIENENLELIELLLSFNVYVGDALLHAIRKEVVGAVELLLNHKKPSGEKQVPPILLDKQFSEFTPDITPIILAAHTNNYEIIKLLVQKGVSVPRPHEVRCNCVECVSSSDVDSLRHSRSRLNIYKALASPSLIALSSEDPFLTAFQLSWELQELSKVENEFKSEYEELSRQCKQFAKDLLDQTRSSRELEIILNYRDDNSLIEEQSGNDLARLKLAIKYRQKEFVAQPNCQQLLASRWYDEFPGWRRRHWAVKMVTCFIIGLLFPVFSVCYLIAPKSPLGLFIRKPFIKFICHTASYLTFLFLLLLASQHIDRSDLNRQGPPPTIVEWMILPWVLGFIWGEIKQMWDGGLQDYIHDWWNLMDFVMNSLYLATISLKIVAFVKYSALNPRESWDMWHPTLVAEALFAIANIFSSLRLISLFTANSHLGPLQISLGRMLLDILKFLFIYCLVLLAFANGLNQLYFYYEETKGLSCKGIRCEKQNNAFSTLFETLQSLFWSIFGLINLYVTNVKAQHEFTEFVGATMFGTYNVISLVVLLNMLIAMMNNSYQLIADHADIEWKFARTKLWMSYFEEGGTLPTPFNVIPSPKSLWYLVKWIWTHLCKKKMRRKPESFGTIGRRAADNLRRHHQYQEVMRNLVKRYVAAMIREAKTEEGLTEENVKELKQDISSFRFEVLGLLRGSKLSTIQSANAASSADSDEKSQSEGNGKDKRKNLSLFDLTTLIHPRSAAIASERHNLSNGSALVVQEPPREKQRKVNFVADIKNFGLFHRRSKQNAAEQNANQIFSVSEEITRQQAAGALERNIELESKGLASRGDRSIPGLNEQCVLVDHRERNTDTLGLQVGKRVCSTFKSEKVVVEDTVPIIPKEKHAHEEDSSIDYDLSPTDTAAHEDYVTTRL
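Material: HEK293 cells with stable TRPC4beta plus mu-opioid receptor expression; probe or stimulus: DAMGO in two steps, submaximal then maximal; technique: Fluo4 calcium fluorescence by kinetic imaging, 5 s 1 Hz baseline; measure: integrated fluorescence ratio relative to baseline, converted to per-well B score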
TRPC6 inhibitor = mouse TRPC6 channel inhibitors, primary screen, cell-based, HEK293, membrane potential dye. Short transient receptor potential channel 6 (Mus musculus), Q61143. ACh-evoked depolarization; hits give low values. B-score at 10 µM. actives 1.1% (n = 310,000). AID 2553, 2010;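 active = B-score under library mean minus 3 SD, initial fluorescence not abnormally high, positive integrated signal ratio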;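 note: B-score derived from integrated fluorescence ratio over the kinetic read; more negative B-score means stronger inhibition of depolarization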
TRPC4 act = activators of mouse TRPC4 channel, primary screen, Fluo4 calcium, HEK293 TRPC4beta/mu-opioid cells. Short transient receptor potential channel 4 (Mus musculus), Q9QUQ5. Fluo4 calcium fluorescence; hits give high values. B-score at 10 µM. actives 0.49% (n = 310,000). AID 2237, 2010;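 active = B-score above 5 SD of library B-scores, and initial fluorescence ratio not above library mean plus 5 SD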;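 note: positive B-score marks a calcium rise read as TRPC4 activation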
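Assay system – TRPC4beta and mu-opioid receptor HEK293 stable cells · Measured by – Fluo4 fluorescence, kinetic · Schedule – dye loading 45 min room temperature, 110 s kinetic read · Read-out – B-scored integrated calcium fluorescence ratio · Controls – buffer and maximal DAMGO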
TRPC4 PAM = positive allosteric modulators of TRPC4, primary screen, cell-based, mouse TRPC4beta, HEK293 mu-opioid, Fluo-4 calcium | Short transient receptor potential channel 4 (Mus musculus), Q9QUQ5 | DAMGO EC20, Fluo-4 Ca2+ flux; hits give high values | B-score at 10 µM | actives 0.42% (n = 310,000);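 active = B-score of calcium response area above 5 SD of library B-scores, with initial fluorescence ratio within 5 SD of library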
Large screens that a line does not name were inactive. Compounds with a hit are over-represented: about 2.3% of the library has one in this group of screens.

N#Cc1c(NC(=S)NC(=O)c2ccccc2)sc2c1CCN(CCc1ccccc1)C2	none
CCCn1cnc2cc(NCc3ccc(Br)cc3)ccc21	none
CCOC(=O)N1CCC(NC(=O)c2cn(-c3ccc(OC)cc3)c(=O)c3ccccc23)CC1	none
Cc1cc(OCC(=O)NC2CCCCC2)ccc1Cl	TRPC4 PAM 27
c1ccc(CN2CCN(c3nc(N4CCOCC4)c4ccccc4n3)CC2)cc1	TRPC6 inhibitor -5.5
Cc1cccc(NC(=S)NCC(c2cccnc2)N(C)C)c1C (stereo not given)	TRPC4 act 101
COc1cc(C2NCCc3c2[nH]c2ccccc32)ccc1OC(C)C (stereo not given)	TRPC6 inhibitor -6.1
COc1ccc(CNCCC(c2ccccc2)c2ccc3c(c2)OCO3)cc1 (stereo not given)	TRPC4 act 125
CCOC(=O)C1CCCN(C(=O)CCn2nnnc2CN2CCOCC2)C1 (stereo not given)	TRPC4 PAM 10
CCOC(=O)C1=NNC(C(=O)c2ccc(Cl)cc2)C1c1ccc(OC)cc1 (stereo not given)	TRPC4 PAM 15
CN(CC(=O)Nc1ccc(F)cc1)C(=O)CCc1ccccc1	none
COc1ccccc1N1CCN(C(c2cccs2)C(C)NC(=O)c2cccs2)CC1 (stereo not given)	TRPC4 act 84
CCOC(=O)C1(CC2CCCCO2)CCN(Cc2cc3ccccc3[nH]2)CC1 (stereo not given)	TRPC4 act 273
CC(Oc1ccc2c3c(c(=O)oc2c1)CCCC3)C(=O)NCc1cccnc1 (stereo not given)	none
N=c1ccn(Cc2ccc(Cl)c(Cl)c2)cc1	TRPC4 act 61
CCOc1ccc(OCC)c(NC(=O)c2nnn(CC(=O)Nc3cc(C)cc(C)c3)c2N)c1	none
COCCn1c(SCC(=O)N2CCC(C)CC2)nc2c(c1=O)SCC2	none
COc1ccc(CCN=C(N)Nc2nc(C)cc(C)n2)cc1	TRPC4 block -6
CCN1CCN(C(=O)c2cc3c(s2)-c2ccccc2S(=O)(=O)C3)CC1	none
CCOC(=O)C1(CCOc2ccccc2)CCN(Cc2cccc3c2OCO3)CC1	TRPC4 block -7
CCOC(=O)N1CCC(NC(=O)c2cccc3c2C(=O)N(c2ccc(OC)cc2)C3)CC1	TRPC6 inhibitor -7.8
c1ccc2c(-c3[nH]ncc3CNCCCn3ncc4ccccc43)cccc2c1	TRPC4 act 64
NC(=O)c1cc(S(=O)(=O)NCCCc2ccccc2)cs1	none
Cc1ccc(C(C)(C)C)c(OCCCn2ccnc2)c1	none
C=CCn1c(NCc2ccco2)nc2ccccc21	TRPC4 PAM 34
CCN1CCN(c2ncnc3sc(C)c(-c4ccccc4)c23)CC1	TRPC4 act 86
CC(=O)Nc1ccc(CN2CCC(CO)(CCOc3ccccc3)CC2)cc1	none
O=C(Cc1ccccc1)N/N=C/c1cc(Br)cc(Br)c1O	none
Cc1ccc(S(=O)(=O)Nc2c(C)cc(C)nc2Cl)cc1	none
O=C(CCN1c2ccccc2Sc2ccccc21)OCc1nnc(-c2ccccc2)o1	TRPC4 PAM 12
CCOc1ccccc1CN1CCNC(=O)C1CC(=O)NCCC1=CCCCC1 (stereo not given)	none
Cc1ccn2cc(CCNC(=O)C3CC=CCC3C(=O)O)nc2c1 (stereo not given)	TRPC4 act 202
CCOC(=O)C1(CCOc2ccccc2)CCN(Cc2ccc(OC)cc2)CC1	TRPC4 act 94
CCOc1cc(CNCCCN2CCOCC2)cc(Br)c1OCc1ccccc1Cl	TRPC4 block -7
O=C(NCc1cccc2[nH]ccc12)C1CCC(=O)N(CCc2ccc(Cl)cc2)C1 (stereo not given)	none
CCn1nc(C)cc1C(=O)NC1CCCc2c1cnn2-c1cc(F)cc(F)c1 (stereo not given)	none
CC(C)(C)c1cc(CCC(=O)NNC(=S)NC(=O)c2ccccc2)cc(C(C)(C)C)c1O	TRPC4 act 211
NC(=O)CSc1oc(-c2ccco2)nc1S(=O)(=O)c1ccc(F)cc1	none
COc1ccc(CN(C2CCCCC2C)S(=O)(=O)c2ccc(S(=O)(=O)N(C)C)cc2)cc1OC (stereo not given)	TRPC4 PAM 23
Cc1cc(Nc2ccc(C)c(C)c2)c2ccccc2n1	TRPC4 block -6
Cc1ccccc1NC(=O)NNC(=O)COc1ccc2ccccc2c1	none
O=C(NCCCN1CCOCC1)C1CCN(S(=O)(=O)c2c(Cl)cccc2Cl)CC1	TRPC4 PAM 15
c1ccc(CN2CCN(c3nc4ccccc4s3)CC2)cc1	TRPC4 PAM 17
CSCC[C@H](NC(=O)N1CCn2c1nc1ccccc12)C(=O)NCc1ccc(C)cc1	TRPC4 PAM 43
Cc1ccc(-c2cn(-c3ccccc3)c(SCC(N)=O)n2)cc1C	TRPC4 PAM 21
CCCCC(C(=O)NC(=O)NCc1ccccc1)N1C(=O)c2ccccc2C1=O (stereo not given)	TRPC4 block -6
CCN1CCN(c2nc3c(c(=O)[nH]c(=O)n3C)n2CCCc2ccccc2)CC1	none
CN1CCN(C2Cc3ccccc3Sc3cc(C(F)(F)F)ccc32)CC1 (stereo not given)	none
C/C(CC(=O)Nc1cccc(Br)c1)=N\NC(=O)c1ccc(O)cc1O	none
COCCN(C(=O)Nc1ccc(OC)cc1)c1nc2ccccc2s1	none
CCCCn1c(N)c(N(CC(C)C)C(=O)C2CCN(S(=O)(=O)c3ccc(OCC)cc3)CC2)c(=O)[nH]c1=O	none
Cc1ccc2[nH]c3c(N4CCc5ccccc5C4)ncnc3c2c1	TRPC4 act 76
Cc1ccc(NC(=O)NCC(c2ccccc2)N(C)C)cc1 (stereo not given)	TRPC4 act 46
CC1=NNC(=O)/C1=C\c1cn(-c2ccccc2)nc1-c1ccccc1	TRPC4 PAM 10
COc1ccc2ccccc2c1CNC(C)c1ccccc1 (stereo not given)	none
O=C1CN(C(=O)COC(=O)C2CCN(S(=O)(=O)c3ccccc3C(F)(F)F)CC2)c2ccccc2N1	TRPC4 PAM 11
CN(C)C(CNc1ncnc2sccc12)c1ccccc1 (stereo not given)	TRPC4 act 75
COc1ccc(C(=O)OCCN2CCCCC2)cc1	none
O=S(=O)(c1cc(F)ccc1F)N1CCN(C2CCCCC2)CC1	none
O=C(COc1ccc(Cl)cc1[N+](=O)[O-])NC1CCCCC1	TRPC4 PAM 85
CC1CCN(c2ccc(-c3cccs3)nn2)CC1	none
Cc1nc(-c2cccc(C(F)(F)F)c2)sc1C(=O)O	TRPC4 block -6
CC1CCN(S(=O)(=O)c2cccc(C(=O)Nc3ccccc3)c2)CC1	none
CNC[C@H](O)c1cccc(O)c1	TRPC4 act 52
CCCCNCc1cc(Cl)c(OCCC)c(OCC)c1	TRPC4 block -7
